Screens from PubChem.
PREPL inhibitor: inhibits the human prolyl oligopeptidase-like enzyme; hit rate 0.68% among 320,000; Q4J6C6; inhibition, % at 5.96 µM; recombinant PREPL, fluorescence polarization activity-based probe;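 also: 0% = enzyme with DMSO and 100% = wells lacking enzyme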
procasp7 counter: counter-screen: procaspase-7 (human) activation | recombinant procaspase-7, Ac-DEVD-pNA absorbance 405 nm; D23A/D198A/D206A triple mutant, cannot self-cleave; scale: DMSO 0, 5 µM enzyme 100 | activation, % at 8.5 µM | hit rate 0.093% among 330,000;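 active = percent activation above the screen-wide mean plus 3 SD, cut at about 25% in these data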
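Material: Procaspase-7 triple mutant (PC-7 D3A) | Quantity: 2 µM procaspase-7 mutant as dispensed | Reagent: DEVD-pNA substrate | Times: 1 h preincubation, 2 h reaction | Technique: 405 nm absorbance of p-nitroaniline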
LYPLA1 counter: blocks human lysophospholipase 1, a PME1 counter-screen | O75608 | recombinant LYPLA1, FP-Rh probe fluorescence polarization | inhibition, % at 5.9 µM | hit rate 0.16% among 320,000;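 active = inhibition above the mean of all tested compounds plus 3 SD, set per campaign, cut at about 14% in these data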;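 also: inhibitors block serine hydrolase probe labeling of LYPLA1 so polarization falls; 0% = enzyme with DMSO and 100% = wells lacking LYPLA1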
proCasp3 act: procaspase-3 (human) activation; P42574; recombinant procaspase-3 D3A, Ac-DEVD-pNA absorbance 405 nm; activation, % at 8.5 µM; hit rate 0.11% among 330,000; AID 463141;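 active = activation above the mean of all tested compounds plus 3 SD, cut at about 21% in these data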;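 also: 0% = DMSO alone and 100% = DMSO wells spiked with extra 5 µM PC-3 D3A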
Target sequence (P42574 whole entry D9A/D28A/D175A): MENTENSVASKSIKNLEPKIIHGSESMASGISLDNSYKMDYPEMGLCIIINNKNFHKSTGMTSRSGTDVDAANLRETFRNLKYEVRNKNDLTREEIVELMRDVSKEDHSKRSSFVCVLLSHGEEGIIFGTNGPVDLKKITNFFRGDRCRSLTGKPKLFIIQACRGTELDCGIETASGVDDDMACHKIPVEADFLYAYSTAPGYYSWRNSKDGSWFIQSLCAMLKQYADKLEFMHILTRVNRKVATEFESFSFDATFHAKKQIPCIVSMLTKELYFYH
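Evaluation: percent activation relative to control range; Material: Procaspase-3 D3A mutant, all three cleavage aspartates alanine; Compound: single dose, 8.5 µM nominal compound, 0.8% DMSO; Replication: one well per compound; Signal: absorbance at 405 nm, 0 and 120 min; Schedule: 1 h preincubation plus 2 h reaction at 25 °C.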
LYPLA2 counter: blocks human lysophospholipase 2, a PME1 counter-screen | O95372 | recombinant LYPLA2, FP-Rh probe fluorescence polarization | inhibition, % at 5.9 µM | hit rate 0.38% among 320,000;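 active = inhibition above the screen-wide mean plus 3 SD, limit set per campaign, cut at about 26% in these data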;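 also: 0% = LYPLA2 with DMSO and 100% = wells lacking LYPLA2 enzyme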
Target sequence (O95372 whole entry, looked up): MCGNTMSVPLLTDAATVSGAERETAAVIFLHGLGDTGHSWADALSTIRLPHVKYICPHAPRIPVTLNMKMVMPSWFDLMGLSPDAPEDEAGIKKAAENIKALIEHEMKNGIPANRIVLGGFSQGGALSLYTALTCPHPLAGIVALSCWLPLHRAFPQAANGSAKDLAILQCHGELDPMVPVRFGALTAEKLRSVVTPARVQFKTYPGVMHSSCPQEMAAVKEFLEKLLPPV
LYPLA2 conf: counter-screen for PME1 inhibitors: confirmation of human LYPLA2 inhibitors; shares compounds with LYPLA2 counter; recombinant LYPLA2, FP-Rh probe fluorescence polarization; inhibition, % at 5.9 µM; hit rate 72% among 1,100;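 active = mean inhibition across replicates above the hit cutoff set in the primary screen, cut at about 26% in these data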;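 also: blocked labeling of the enzyme by serine hydrolase FP-Rh probe lowers polarization; 0% = enzyme with DMSO and 100% = wells lacking LYPLA2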
LYPLA2 gel ABPP: inhibitors of human LYPLA2; inhibition, % at 20 µM; rhLYPLA2 in mouse brain proteome, gel ABPP FP-Rh; hit rate 30% among 150; AID 652029; shares compounds with LYPLA2 counter;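 active = inhibition of LYPLA2 enzyme probe labeling above about 50%, limit read from the data; inactive = inhibition below that limit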;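 also: loss of FP-Rh probe labeling of the LYPLA2 gel band measured as band density; 0% = DMSO only control band and 100% = blank gel background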
PREPL confirm: human PREPL inhibition, confirmation; shares compounds with PREPL inhibitor; recombinant PREPL, fluorescence polarization activity probe; inhibition, % at 5.96 µM; hit rate 67% among 2,000; AID 2803;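 also: 0% = protein with DMSO and 100% = wells lacking protein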
procasp7 triplic: activates human procaspase-7, counter-screen for procaspase-3 activators | shares compounds with proCasp3 act | recombinant procaspase-7, Ac-DEVD-pNA absorbance; asp23/198/206-to-Ala mutant, cannot self-cleave | activation, % at 8.5 µM | 210 tested, under 10 active | AID 488941;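 active = mean activation above a set limit taken from an earlier procaspase-7 screen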;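 also: 0% = DMSO wells and 100% = DMSO plus 5 µM procaspase-7 enzyme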
procasp3 conf: confirmation of human procaspase-3 activators; shares compounds with proCasp3 act; hit rate 10% among 210; activation, % at 8.5 µM; AID 488954; recombinant PC-3 D3A, Ac-DEVD-pNA absorbance 405 nm; 100% is higher-enzyme control;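 active = mean activation above a set limit carried over from the earlier primary screen, cut at about 22% in these data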
Numbers without * were called inactive; . = no result given. Shown are actives, neighbours in structure and some others; about 1.1% of the full set was active somewhere. Rule as the data show it, unless noted: active = inhibition above about 43%; inactive = the rest.

SMILES | PREPL inhibitor | procasp7 counter | LYPLA1 counter | proCasp3 act | LYPLA2 counter | LYPLA2 conf | others
Cc1ccc(NC(=O)c2ccc3c(c2)C(=O)N(c2ccccc2C)C3=O)nc1 | 17 | -7 | -6 | -1 | -5 | .
CCn1cc(C(=O)NCCC(=O)NCCCO)c(=O)c2cc3c(cc21)OCO3 | 3 | -8 | -3 | -2 | -2 | .
CC(=O)N1c2ccc(S(=O)(=O)NCC3CCC(C(=O)NCc4ccc(C)cc4)CC3)cc2CC1C (stereo not drawn) | 2 | 3 | -2 | -3 | 28* | 28*
COc1ccc(NS(=O)(=O)c2cccs2)cc1S(=O)(=O)N1CCCCC1 | 5 | 0 | 2 | 7 | -6 | .
O=C(O)C1Nc2c(O)cc(Cl)c([N+](=O)[O-])c2C2C=CCC12 (stereo not drawn) | 94* | -1 | -14 | 2 | 35* | -2 | PREPL confirm=22
Cc1ccc(C(=O)N2CCN(c3ccc(NC(=O)COc4ccccc4C)cc3)CC2)cc1 | 52* | 5 | 2 | -6 | 29* | 27* | PREPL confirm=51*
N=c1c(C(=O)NCC2CCCO2)cc2c(=O)n3ccccc3nc2n1Cc1ccccc1Cl (stereo not drawn) | 15 | -18 | 0 | -16 | 4 | .
CCn1nc(C)cc1C(=O)N1CCCC(N2CCN(c3cccc(Cl)c3)CC2)C1 (stereo not drawn) | 15 | -6 | 3 | 6 | 46* | 46*
Cc1cccc2c(=O)c(C(=O)NCc3cccs3)c[nH]c12 | 6 | 9 | 0 | -2 | 5 | .
O=C(Cn1nc(CNc2ccc(Cl)cc2)[n+]2c1CCCCC2)c1ccc(Br)cc1 | 39 | -2 | 0 | 3 | -11 | .
O=c1c(O)c(-c2cccs2)oc2ccc(Cl)cc12 | -2 | 17 | 3 | 5 | 5 | .
Cc1nc2ccc([N+](=O)[O-])cc2c(=O)n1Cc1ccc(Br)cc1 | 7 | 2 | 2 | -3 | 2 | .
Cc1c(Nc2ccc3nonc3c2[N+](=O)[O-])c(=O)n(-c2ccccc2)n1C | 0 | -16 | -1 | -9 | 32* | 37*
Oc1ccc(N=Cc2ccc(-c3cccs3)s2)cc1 | 22 | 24 | 10 | 35* | 29* | 8 | procasp7 triplic=-22;procasp3 conf=-12
COC(=O)c1ccc(OCCOCCOc2cccc3ccc(C)nc23)cc1 | 9 | 5 | 1 | 0 | 5 | .
CCn1cnc2sc(C(=O)Oc3cccc(C)c3)c(C)c2c1=O | 21 | -5 | -4 | 7 | 28* | 36*
COc1ccc(C(CNC(=O)CN2C(=O)NC3(CCCC3)C2=O)N(C)C)cc1 (stereo not drawn) | 7 | -2 | -1 | 1 | -2 | .
O=C1N(Cc2cccnc2)C[C@@H]2C[C@@H](c3cccc(Oc4ccccc4)c3)N3CCC[C@@]123 | 33 | 6 | 5 | 0 | 27* | 18
Cc1cc(C(=O)OCC(=O)NC(C)C)c2ccccc2n1 | 17 | 7 | -1 | -3 | 3 | .
CCc1ccc(C(=O)COC(=O)c2cc([N+](=O)[O-])ccc2NCCO)cc1 | 14 | 0 | -3 | -7 | 27* | 20
CC(C)c1ccc(NC(=O)CCNS(=O)(=O)c2cc(Br)cnc2N)cc1 | 4 | 13 | -2 | 2 | 3 | .
N#Cc1ccc(OCC(=O)N2CCN(c3ccc(C(F)(F)F)cn3)CC2)cc1 | -8 | -1 | 4 | -2 | 64* | 32*
Cc1cc[n+](CC(=O)c2ccccc2)c2ccccc12 | 60* | 17 | 3 | 3 | 1 | . | PREPL confirm=21
COc1ccc(NC(=O)N(C)C[C@H]2Oc3ccc(NS(=O)(=O)c4ccc(OC)cc4)cc3C(=O)N([C@H](C)CO)C[C@@H]2C)cc1 | 2 | 4 | . | -1 | . | .
CCOc1ccccc1CN1CCNC(=O)C1CC(=O)NCCc1ccccn1 (stereo not drawn) | 17 | 0 | -1 | 0 | -2 | .
SMILES | PREPL inhibitor | procasp7 counter | LYPLA1 counter | proCasp3 act | LYPLA2 counter | LYPLA2 conf | others
COC(=O)c1cccnc1-n1c(=O)c2cccnc2n(Cc2ccc([N+](=O)[O-])cc2)c1=O | 18 | 4 | 2 | -1 | 5 | .
C#CCOCCOCCOCCNc1nc(N2CCN(C(=O)CCCCCCCCCCNC(=O)Cn3cc(CCCCCN)nn3)CC2)nc(N2CCN(C(=O)CCCCCCCCCCNC(=O)[C@H]([C@@H](C)CC)n3cc(CCCCCN)nn3)CC2)n1 | 62* | -2 | 3 | -1 | 31* | 23 | PREPL confirm=57*
C#CCOCCOCCOCCNc1nc(N2CCN(C(=O)CCCCCCCCCCNC(=O)[C@H]([C@@H](C)CC)n3cc(CCCCCN)nn3)CC2)nc(N2CCN(C(=O)CCCCCCCCCCNC(=O)[C@@H]([C@H](C)O)n3cc(C)nn3)CC2)n1 | 46* | -5 | 0 | -3 | 29* | 29* | PREPL confirm=33
Cc1noc(C)c1S(=O)(=O)Nc1ccc(C(=O)N2CCN(c3cccc(Cl)c3)CC2)cc1 | 20 | 3 | 5 | -7 | 30* | 25
COc1ccccc1C1=NOC(COc2ccc3c(C)cc(=O)oc3c2)C1 (stereo not drawn) | -2 | 7 | 2 | 13 | 7 | .
N#C/C(=C\c1ccc(N2CCOCC2)c([N+](=O)[O-])c1)c1nc2ccccc2[nH]1 | 45* | -12 | 12 | -6 | 31* | 53* | PREPL confirm=40
COc1ccc(CC(=O)N(Cc2ccccc2)c2ccc(C)cc2)cc1OC | -3 | 7 | -2 | 3 | -5 | .
CC(C)(Oc1ccc(Cl)cc1)C(=O)Nc1cccc(S(=O)(=O)NC2=NCCC2)c1 | 6 | -8 | -2 | 3 | -1 | .
COc1cccc2sc3cc(C#CC4(O)CCCCC4)ccc3c(=O)c12 | -1 | -9 | . | -5 | . | .
